Only some compounds are listed: those with a hit (about 2.6% of all), similar ones and a draw of the others.
PRMT1 FP inh – PRMT1 methyltransferase inhibitors, primary screen, biochemical, fluorescence polarization. Protein arginine N-methyltransferase 1 (Homo sapiens), Q99873. hit rate 1.3% among 370,000. inhibition, % at 2.79 µM. recombinant PRMT1, activity-based probe fluorescence polarization;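 active = inhibition above about 21% made by adding two undisclosed values, limit read from the data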
Target sequence (Q99873 whole entry, looked up): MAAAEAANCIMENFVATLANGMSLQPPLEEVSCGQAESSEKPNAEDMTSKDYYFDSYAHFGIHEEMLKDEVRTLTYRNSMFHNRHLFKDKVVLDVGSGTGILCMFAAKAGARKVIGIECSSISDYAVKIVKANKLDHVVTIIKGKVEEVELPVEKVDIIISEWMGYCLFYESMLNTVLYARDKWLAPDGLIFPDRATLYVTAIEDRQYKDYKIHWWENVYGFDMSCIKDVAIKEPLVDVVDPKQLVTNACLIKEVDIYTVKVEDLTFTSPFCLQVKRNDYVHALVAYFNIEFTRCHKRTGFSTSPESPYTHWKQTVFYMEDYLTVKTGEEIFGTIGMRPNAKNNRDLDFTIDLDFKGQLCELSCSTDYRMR
TCR CD3 inh – inhibitors of human TCR-CD3 interaction, primary screen, biochemical, fluorescence, TAMRA-labeled TCR probe; hit rate 0.37% among 360,000; inhibition, % at 9.4 µM; in the data active = inhibition above about 19%;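 note: recombinant mutant TCR 2C K166C tagged with TAMRA read by polarization; 0% = receptor in buffer alone and 100% = receptor with positive control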
mABHD4 FP – ABHD4 inhibitors, primary screen, biochemical, fluorescence polarization, mouse | purified mABHD4, FP-Rh probe fluorescence polarization | inhibition, % at 8.92 µM | hit rate 0.54% among 370,000;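 active = inhibition exceeding the mean over every tested compound plus 3 SD, cut at about 30% in these data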;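 note: 0% = plate median of compound wells and 100% = S159A mutant with DMSO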
Target sequence (Q8VD66 whole entry, looked up): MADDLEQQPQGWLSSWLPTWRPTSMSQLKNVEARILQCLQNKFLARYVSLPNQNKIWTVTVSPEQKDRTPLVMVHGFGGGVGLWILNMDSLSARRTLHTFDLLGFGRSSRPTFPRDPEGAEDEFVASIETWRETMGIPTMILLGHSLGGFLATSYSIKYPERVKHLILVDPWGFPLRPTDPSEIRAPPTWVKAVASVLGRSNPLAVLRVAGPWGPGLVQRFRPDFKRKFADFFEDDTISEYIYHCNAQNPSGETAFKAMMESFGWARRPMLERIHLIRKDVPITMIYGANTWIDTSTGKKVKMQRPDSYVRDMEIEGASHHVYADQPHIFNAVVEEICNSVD
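System: mouse ABHD4 enzyme, wild type / Medium: HEPES pH 7.0, NaCl, Pluronic buffer / Reagent: FP-Rh activity-based fluorescent probe / Control set: S159A mutant high control, sample median low control / Detection: fluorescence polarization with parallel and perpendicular emission, 525/598 nm / Schedule: 45 min + 60 min at 25 °C / Compound dosing: 8.92 µM, single dose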
HTRA1 inh – HTRA1 serine protease inhibitors, primary screen, biochemical, fluorescence polarization, HTS. recombinant HTRA1, FP-rhodamine activity-based probe. Q92743. hit rate 0.5% among 340,000. inhibition, % at 5.96 µM; in the data active = inhibition above about 36%;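 note: 0% = enzyme with DMSO and 100% = wells lacking enzyme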
SIAE inh – human SIAE inhibitors, primary screen, biochemical, fluorescence polarization, FP-Rh probe, 1536-well HTS; inhibition, % at 9.66 µM; AID 1053197, 2014; hit rate 0.69% among 370,000; SIAE FP-Rh probe binding; Sialate O-acetylesterase (Homo sapiens), Q9HAT2;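 active = inhibition above a cutoff: mean of compounds within the control limits plus 3 SD of those, cut at about 17% in these data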;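 note: 0% = plate median of compound wells and 100% = probe without SIAE protein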
HTRA1 conf – HTRA1 protease inhibitors, retest, confirmation, biochemical, fluorescence polarization; shares compounds with HTRA1 inh; recombinant HTRA1, FP-rhodamine activity-based probe; inhibition, % at 5.96 µM; hit rate 66% among 1,600; AID 540248, 2011;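 active = mean inhibition over three repeats above a set limit taken from the earlier primary screen, cut at about 37% in these data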;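 note: 0% = HTRA1 with DMSO and 100% = wells lacking HTRA1; inhibitors block probe binding so polarization drops and inhibition rises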
Active calls of the source: *; / = not tested or not shown.

SMILES | PRMT1 FP inh | TCR CD3 inh | mABHD4 FP | HTRA1 inh | SIAE inh | others
CCN(CC)C(=O)c1ccc2c(c1)C1C(Cl)C(Sc3ccccc3[N+](=O)[O-])CC1C(C(=O)O)N2 (configuration not stated) | / | / | / | 78.1* | / | HTRA1 conf=76.7*
Nc1ccc(N=Nc2ccccc2)cc1 | 3.9 | -9.0 | -1.1 | 9.8 | 2.4
Cc1ccc(CC2C(=O)N(C)C(=O)N(C)C2=O)s1 | 21.2* | 6.7 | -2.0 | 9.7 | 2.7
O=C1NC(=S)N(c2ccc(F)cc2)C(=O)/C1=C/c1ccccc1O | 1.9 | -2.4 | 3.1 | -12.7 | 2.9
COC(=O)[C@@]1(O)c2c(oc3cccc(O)c3c2=O)C=C[C@H]1O | 5.0 | / | -0.1 | / | -1.5
COc1ccc2[nH]c3c(c2c1)CCNC3C (configuration not stated) | -1.3 | -15.9 | -2.9 | -1.0 | 2.1
CC(=O)N1c2ccccc2C(c2ccccc2)=NCC1C(=O)NC1CCCCC1 (configuration not stated) | 4.7 | / | -2.2 | / | -5.2
CC(C)[C@H]1C(=O)N2CCC[C@H]2[C@]2(O)O[C@](NC(=O)[C@@H]3C=C4c5cccc6[nH]cc(c56)C[C@H]4N(C)C3)(C(C)C)C(=O)N12 | / | / | / | 33.4 | /
Cn1ccnc1P(=S)(c1nccn1C)c1nccn1C | -0.5 | 1.9 | 2.6 | 70.5* | 0.1 | HTRA1 conf=106.2*
O=C(O)c1ccc2c(c1)C1C(Cl)C(Sc3ccccc3[N+](=O)[O-])CC1C(c1cccc([N+](=O)[O-])c1)N2 (configuration not stated) | / | / | / | 81.1* | /
N#CC1c2ccccc2-n2nncc2CN1C(=O)c1ccc([N+](=O)[O-])o1 (configuration not stated) | 2.5 | / | 5.7 | / | -11.2
CCOc1cccc(OCC)c2c(C)[n+](CC3CCCO3)c(C)c1-2 (configuration not stated) | / | / | / | 49.9* | /
CCN(C)C(C)Cc1cccc(C(F)(F)F)c1 (configuration not stated) | -3.7 | -11.2 | -5.5 | / | 5.9
CCCOc1ccc(C(=O)NC(=S)N2C[C@H]3C[C@H](C2)c2cccc(=O)n2C3)cc1 | 24.6* | -5.3 | -2.9 | -4.9 | 0.1
Cc1cc(/C=C2/C(=O)NC(=O)N(Cc3ccco3)C2=O)c(C)n1-c1ccccc1 | 18.4 | 0.3 | -3.3 | -5.2 | -12.6
OC1CN2CCC(O)C2C(O)C1O (configuration not stated) | -1.5 | 8.4 | -2.5 | / | 11.2
O=C1NC(=O)N(Cc2ccco2)C(=O)/C1=C/c1cccn1CCOc1ccccc1Cl | 21.9* | -2.9 | -12.6 | -1.4 | -23.9
CC[C@H](C)/C=C(C)/C=C/C1=CC2=C(Cl)C(=O)[C@](C)(OC(C)=O)C(=O)C2=CO1 | / | / | / | 70.4* | /
O=C(COC(=O)Cc1ccccc1)NC(=O)NC1CCCCC1 | -3.3 | 8.3 | 2.2 | 36.4* | 2.8 | HTRA1 conf=37.7*
CN1C(=O)N(C)C(=O)C2(Sc3ccccc3C2=O)C1=O | 27.1* | 6.4 | 14.6 | 8.6 | 5.5
O=c1[nH]c(=O)n(CCC2=CCCCC2)c(O)c1C=NC1CCN(Cc2ccccc2)CC1 | 1.1 | -2.3 | 5.9 | 0.8 | -3.4
NP(=O)(Oc1ccccc1Cl)Oc1ccccc1Cl | 4.5 | -3.2 | 5.3 | 15.7 | 6.3
CCN(CC)P(=S)(c1c(C)nc2ccccn12)c1c(C)nc2ccccn12 | 23.6* | -5.4 | 6.2 | -7.5 | 9.1
Cc1cc2c(C(C)C)c(O)c(O)c(C=O)c2c(O)c1-c1c(C)cc2c(C(C)C)c(O)c(O)c(C=O)c2c1O | 25.5* | 5.1 | 92.4* | / | 18.6*
O=C(CN1C(=O)[C@@H](Cc2c[nH]c3ccccc23)N=C(c2ccccc2)c2ccccc21)NC1CCCCC1 | -0.3 | / | 1.1 | / | 1.6
SMILES | PRMT1 FP inh | TCR CD3 inh | mABHD4 FP | HTRA1 inh | SIAE inh | others
S=P(N1CCOCC1)(N1CC1)N1CC1 | 3.6 | 6.8 | 4.2 | -0.1 | 1.2
Cc1cc(O)c2c(c1)C(=O)[C@@]13C(=C2O)C(=O)[C@H]2C(O)[C@@H]1[C@H]1C(O)[C@@H]3C(=O)C3=C(O)c4c(O)cc(C)cc4C(=O)[C@@]312 (some centres not stated) | -5.0 | / | 13.0 | / | -0.4
O=c1[nH]c(=S)n(C2CC2)c(O)c1/C=N/Nc1cccc2ccccc12 | 12.6 | -3.6 | 26.7 | 40.9* | 11.0 | HTRA1 conf=21.6
CCOC(=O)COc1ccc(/C=C2\C(=O)NC(=S)N(c3ccc(OC)cc3)C2=O)cc1OC | 22.6* | -3.8 | 8.4 | 0.7 | -2.6
COC(=O)C1(N(C)c2ccccc2)CCN(Cc2ccccc2)CC1 | -0.5 | / | 5.1 | / | -1.9
COc1ccc(-n2c(/C=C/c3ccc(O)c(OC)c3)nc3ccccc3c2=O)cc1 | -1.9 | -4.5 | 1.3 | -7.5 | 8.2
O=c1c2ccccc2nc(/C=C/c2ccc(O)c(O)c2)n1-c1ccccc1 | 14.9 | 4.5 | 19.0 | 64.4* | -9.9 | HTRA1 conf=87.1*
O=C(NCCN1CCC2(CC1)C(=O)NCN2c1ccccc1)c1cccnc1Cl | 0.8 | -7.1 | 3.0 | / | 4.0
O=C(O)CNC1c2ccccc2CSc2ccccc21 (configuration not stated) | 21.2* | -1.0 | 2.7 | / | -1.0
c1cncc(-c2ccc3n2Cc2cnnn2-c2ccccc2-3)c1 | 2.2 | / | 4.5 | / | -1.8
COc1ccc(OC)c(N2C(=O)NC(=O)/C(=C\c3ccc([N+](=O)[O-])s3)C2=O)c1 | 27.7* | -32.1 | -35.2 | 31.0 | -7.9
COc1ccccc1N1C(=O)NC(=O)/C(=C/c2ccc([N+](=O)[O-])s2)C1=O | 26.7* | -22.1 | -12.6 | / | 0.4
CC(C)(C)OC(=O)c1c(N)n(Cc2ccco2)c2nc3ccccc3nc12 | 21.2* | -5.5 | 3.1 | -10.4 | -9.1
COc1cc(/C=C2\C(=O)NC(=O)N(CCc3ccc(F)cc3)C2=O)ccc1O | 24.4* | -8.7 | 3.5 | -12.0 | -9.0
O=C1NC(=O)N(c2ccccc2F)C(=O)/C1=C/c1ccc(Sc2nc3ccccc3[nH]2)o1 | 25.0* | -141.7 | -346.4 | -58.8 | -473.4
COC(=O)C1=C(c2ccc(OC(F)(F)F)cc2)C[C@@H]2CC[C@H]1N2C(=O)NCc1cc(C)oc1C(F)(F)F | 2.0 | -5.7 | 10.1 | -34.1 | -3.9
COc1ccc2nc(-c3ccc(CN4CCC(n5nnc6ccccc65)CC4)cc3)c(-c3ccccc3)nc2c1 | 4.0 | -8.2 | -11.7 | / | -10.3
CCC1(c2ccccc2)C(=O)N(C)C(=O)N(C)C1=O | 0.9 | -10.5 | 2.6 | -3.9 | 2.6
CCc1ccccc1NC(=O)CSc1nnc([C@@H](N)Cc2c[nH]c3ccccc23)o1 | 23.9* | 9.3 | -2.4 | -7.3 | 5.6

Compound activity deposited in PubChem by The Scripps Research Institute Molecular Screening Center.
